A selection: hits, their analogues and other compounds. The true share with any hit is near 1.1%.
MT1-MMP act inh = MT1-MMP (human) activation inhibition | HT1080 RFP-PRO-GFP cells, GFP/RFP ratio fluorescence, overnight; percent of plate control window, DMSO zero | P50281 | hit rate 0.061% among 360,000 | GFP/RFP ratio change, % at 20 µM;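 active = GFP/RFP ratio change of at least 30% with cell ATP level not reduced by more than half and red fluorescence within 50% of control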
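Assay system: RFP-PRO-GFP reporter HT1080 cells; read-out basis: GFP/RFP fluorescence ratio; benchmarks: DMSO wells and RFP-L50D-GFP cells; doses: 20 µM single dose, 1% DMSO; schedule: overnight cell settling, then overnight compound exposure, 37 °C, 5% CO2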
DAGLB inh = diacylglycerol lipase beta (human) inhibition; HEK293T DAGLB membrane lysate, EnzChek fluorogenic substrate; hit rate 0.059% among 340,000; inhibition, % at 5.17 µM; Q8NCG7; in the data active = inhibition above about 34%;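 note: 0% = enzyme with vehicle and 100% = wells lacking enzyme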
NR2E3 ag-1 = agonists of human NR2E3 nuclear receptor | Q9Y5X4 | CHO-S Gal4-NCOR/VP16-NR2E3 two-hybrid, luciferase | inhibition of corepressor binding, % at 3.98 µM | hit rate 0.35% among 360,000 | AID 602229;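 active = inhibition above the mean of all tested compounds plus 3 SD, cut at about 70% in these data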;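 note: 0% = DMSO with NR2E3 transfected cells and 100% = cells lacking NR2E3 construct; higher means lower luciferase signal from less NR2E3 corepressor binding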
Target sequence (Q9Y5X4 whole entry, looked up, the tested form may be a part): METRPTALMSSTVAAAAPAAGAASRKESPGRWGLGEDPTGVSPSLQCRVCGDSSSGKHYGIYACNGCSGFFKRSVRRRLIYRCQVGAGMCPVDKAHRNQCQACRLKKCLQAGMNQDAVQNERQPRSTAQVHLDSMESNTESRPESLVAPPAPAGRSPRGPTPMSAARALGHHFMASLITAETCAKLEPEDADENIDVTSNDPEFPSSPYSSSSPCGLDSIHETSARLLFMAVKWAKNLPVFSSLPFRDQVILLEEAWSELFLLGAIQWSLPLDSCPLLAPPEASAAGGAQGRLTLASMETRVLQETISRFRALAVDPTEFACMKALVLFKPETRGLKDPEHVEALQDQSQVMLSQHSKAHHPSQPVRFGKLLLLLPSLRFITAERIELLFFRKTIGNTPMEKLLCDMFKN
core dimer inh = HCV core protein dimerization inhibition; TR-FRET GST/Flag-core106 dimerization, 1536-well; inhibition, % at 5 µM; hit rate 0.33% among 300,000; AID 1899;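 active = inhibition above the mean of all tested compounds plus 3 SD, set per screening campaign, cut at about 45% in these data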
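Test system: GST/Flag-tagged HCV core106 proteins; Medium: KF-containing HEPES buffer, pH 7.45, DTT, CHAPS, BSA; Times: compound-protein-antibody incubation 4 h at 22.5 °C; Detection: TR-FRET 671 and 617 nm emission; Benchmarks: wells lacking GST-core106 and wells with excess unlabelled core106.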
NR2E3 ag-2 = agonists of human nuclear receptor NR2E3; hit rate 0.12% among 320,000; inhibition of corepressor binding, % at 4.78 µM; AID 2300; GST-NR2E3/biotin-RetCOR TR-FRET, 1536-well;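 active = percent inhibition above the cutoff of mean plus 3 SD of all tested compounds, set per screening campaign, cut at about 20% in these data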;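 note: 0% = DMSO wells and 100% = biotin wells as full block of FRET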
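Material: NR2E3–RetCOR corepressor complex | Quantity: 1.35 nM GST-tagged NR2E3 final | Schedule: 5 h at 4 °C | Replication: Singlicate compound wells | Reagent: RetCOR corepressor, biotinylated, 7 nM | Controls: Biotin wells as high control, 0.6% DMSO wells as low control | Signal: TR-FRET, Eu(K)-anti-GST donor, streptavidin-D2 acceptor, ex 340, em 617/671 nm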
Vif imaging = blocks HIV Vif function; HEK293T cells, Vif self-association by quenched fluorescence, imaging, 24 h; inhibition, % at 7.49 µM; hit rate 0.35% among 340,000; AID 602346; in the data active = inhibition above about 50%, passing the limit was not always enough; inconclusive = no clear call, values can overlap the other calls; inactive = below about 31%
* marks the source's active call; other numbers are inactive results; i = inactive; u = inconclusive; x = no result shown.

SMILES	MT1-MMP act inh	DAGLB inh	NR2E3 ag-1	core dimer inh	NR2E3 ag-2	Vif imaging
CCCNC(=O)C[C@H]1CC[C@@H]2[C@H](COC[C@@H](O)CN2C(=O)c2ccccn2)O1	0	x	x	x	x	x
CC1(C)CC[C@]2(C(=O)O)CC[C@]3(C)C(=CCC4[C@]56CC[C@@](O)(OC5)C(C)(C)C6CC[C@]43C)C2C1 (stereo partly specified)	10	x	-17	x	x	-19
C=C1C(=O)O[C@H]2C[C@]3(C)C([C@@H](OC(=O)/C(C)=C/C)[C@H]12)[C@](C)(O)CC[C@H]3O (stereo partly specified)	-1	-1	-5	2	-4	11
COc1ccccc1C(=O)COC(=O)c1ccccc1O	4	-3	-29	4	0	-5
CN(C)c1ccc(N=C/C=C2\N(C)c3ccccc3C2(C)C)cc1	-2	10	-43	-34	-6	15
Cc1cc2oc(C(=O)N(Cc3ccccc3)C3CCS(=O)(=O)C3)cc(=O)c2cc1Cl (stereo unspecified)	18	4	-19	0	-1	1
COc1ccc(-c2cc(-c3nc4ccccn4c3NCc3ccccc3)ccc2OC)cc1	14	0	39	x	x	77*
COC(=O)Nc1ccc2c(c1)ncn2C1CCCCC1	11	-1	-18	2	-3	-18
NS(=O)(=O)c1ccc(N=Nc2c(-c3ccccc3)[nH]n(-c3nc(-c4ccccc4)cs3)c2=O)cc1	11	14	-5	46*	1	6
CCOc1c(C(N)=O)c(-c2ccccc2)c2c(=O)[nH]c3ccccc3n12	2	5	-3	4	-1	32*
Cn1ccnc1C(=O)c1cc(SCC(=O)NC2CC2)nc2ccccc12	3	0	-26	1	0	-4
CC(C)C(NC(=O)c1ccccc1)C(=O)NCCc1ccccc1 (stereo unspecified)	-1	0	-47	-4	-2	-3
Cc1c(C(=O)OCC(C)C)[nH]c2c1C(=O)CC(c1ccco1)C2 (stereo unspecified)	9	-6	40	47*	-2	-10
Cc1ccc(-c2nc3ncccc3o2)cc1NC(=O)c1ccc2c(c1)OCO2	-1	4	8	x	x	51*
O=c1oc2ccccc2cc1-c1nc(-c2cccs2)cs1	-3	-14	-67	3	3	-2
Cc1ccc(NC(=O)/C=C/C(=O)O)c(NC(=O)c2ccccc2)c1	3	-2	-16	3	-4	53*
CCOC(=O)c1c(-c2ccc(C)o2)csc1NC(=O)CSc1nnc(C)s1	-4	-2	-17	5	3	-5
O=C1C(=Cc2cccn2-c2ccc(O)cc2)C(=O)c2ccccc21	-6	3	-17	61*	-4	2
Cc1cc([N+](=O)[O-])cc2c1NC(c1ccccn1)C1CC=CC21 (stereo unspecified)	2	6	-26	49*	3	0
O=S(=O)(c1cccc(NC(=S)N2CCN(c3ccc(F)cc3)CC2)c1)C(F)F	6	0	22	0	2	0
C[C@H](NC(=O)c1nc[nH]c1C(=O)N[C@@H](C)C(=O)OCc1ccccc1)C(=O)OCc1ccccc1	1	-3	-11	10	-1	68*
C/C(=N\NS(=O)(=O)c1ccccc1)c1ccccc1	11	0	4	3	6	-1
Cc1ccsc1C(C(=O)NC(C)(C)C)N(C(=O)c1csnn1)c1ccccc1 (stereo unspecified)	2	-4	2	-5	1	0
NS(=O)(=O)c1cccc(NC(=O)COC(=O)Cc2ccc(S(=O)(=O)N3CCCCC3)s2)c1	-1	1	-16	31	2	-2
COc1ccc(-c2nsc(C(=O)N(c3ccc(F)cc3)C(C(=O)NC3CCCC3)c3ccc(OC)cc3)c2N)cc1 (stereo unspecified)	-18	0	-34	53*	3	-4
SMILES	MT1-MMP act inh	DAGLB inh	NR2E3 ag-1	core dimer inh	NR2E3 ag-2	Vif imaging
O=C(CCC(=O)c1ccc[nH]1)c1ccc(Cl)cc1	3	3	-99	53*	-2	-1
COc1ccc(NC(=O)c2cc3c(s2)CCC3)cc1S(=O)(=O)N1CCOCC1	-1	-3	-25	94*	2	-21
Cc1nn(-c2ccc(Cl)cc2)c(Cl)c1/C=N/NC(=O)c1ccc(NS(=O)(=O)c2cccs2)cc1	1	2	-18	54*	-1	6
CCOC(=O)/C(=C/C=C1\Sc2cc(C)c(C)cc2N1CC)C(C)=O	-107	-51	0	x	x	i
O=C1Nc2ccccc2SC(c2ccccc2)C1O (stereo unspecified)	-8	4	-5	83*	5	x
CSCCC(C(=O)Nc1c(C)cccc1C)n1c(COc2ccc(C)cc2)nc2ccccc21 (stereo unspecified)	-16	x	x	x	x	x
Cc1ccc(C(=O)OCn2ncc(Cl)c(Cl)c2=O)cc1	-5	0	44	2	6	50*
COc1ccc(NC(=O)O/N=C/c2c(C)nn(C(C)(C)C)c2C)cc1	1	1	-25	-6	1	-3
CC(=O)c1cccc(NC(=S)NC(=O)C(C)C)c1	3	2	-11	-1	-1	87*
Cc1ccc(NC(=O)c2ccc(NCc3ccco3)c([N+](=O)[O-])c2)cc1Cl	-24	4	1	13	1	82*
COCCOC(=O)C1=C(C)NC(C)=C(C(=O)OC(C)C)C1c1cccc([N+](=O)[O-])c1 (stereo unspecified)	-3	1	-7	1	4	-7
CSc1ccccc1OCc1cc(C(=O)NC(C)c2cnn(C)c2)no1 (stereo unspecified)	1	-1	-78	5	5	-5
Cc1cc(=O)oc2cc(OCC(=O)c3ccc4c(c3)NC(=O)CO4)ccc12	-16	-3	1	63*	-8	8
C/C=C\C=C/C(=O)Nc1cccc(C2=NOC3(C2)C[C@@H](C(N)=O)N(C(=O)/C=C/CC)C3)c1 (stereo partly specified)	3	-1	-4	53*	-4	x
CCOC(=O)/C(C#N)=C/c1cc(C)n(-c2ccc(C)cc2)c1C	-1	-21	-82	4	4	71*
CCCc1nnc2n1N=C(c1ccc(OC)c(OC)c1)CS2	0	0	1	-1	-4	57*
COc1cccc2cc(/C(C)=N/Nc3nc(-c4cc(C)ccc4C)cs3)c(=O)oc12	6	4	-19	76*	2	6
CCOC(=O)c1c(-c2ccccc2)nnn1-c1nc(OCC)nc(N2CCCCC2)n1	-7	-6	-6	6	1	-14
Cc1nn(Cc2ccc(Cl)cc2)c(C)c1NC(=O)c1cc(-c2ccco2)on1	12	4	25	8	2	-13
O=C(C[C@@H]1C/C=C\C[C@H](Cc2ccc(F)cc2)C(=O)OCCNC1=O)NCCO	4	2	-17	x	x	-1

Screens (PubChem BioAssay)
